In general, MIC refers to the lowest concentration found to suppress growth.

One experiment deals with Enterococcus faecalis. Put plainly: In vitro antibacterial activity against Enterococcus faecalis IID 682,[…],(gram-positive). Format: functional. The procedure, abridged: (§1)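 MIC by serial 2-fold agar dilution on Mueller–Hinton agar; inoculum about 10^6 CFU/mL; MIC taken as lowest concentration preventing visible growth after 18 h at 37 °C.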
Experiment [1] deals with Pseudomonas aeruginosa. In words: In vitro antibacterial activity against Pseudomonas aeruginosa E-2,Pa(E),(gram-negative). Format: functional. The procedure, abridged:
as §1

In experiment [2] the test system is Pseudomonas aeruginosa. In words: In vitro antibacterial activity against Pseudomonas aeruginosa IFO 3445,Pa(I),(gram-negative). Format: functional. The gist of the method: as §1
For experiment [3], the system named is Staphylococcus aureus. Put plainly: In vitro antibacterial activity against staphylococcus aureus IID 803,(gram-positive). It is filed as functional. The gist of the method: as §1
For experiment [4], the system named is Escherichia coli. In words: In vitro antibacterial activity against Escherichia coli NIHJ JC-2,(gram-negative).
Experiment [5] has as its system Staphylococcus aureus. Put plainly: In vitro antibacterial activity against staphylococcus aureus FDA 209P JC-1,Sa(F)(gram-positive). Format: functional. The gist of the method:
as §1

The test system of experiment [6] is Staphylococcus epidermidis. Put plainly: In vitro antibacterial activity against staphylococcus epidermidis IAM 1296, (gram-positive). It is filed as functional. The procedure, abridged:
as §1

For another experiment, the system named is Klebsiella pneumoniae. Put plainly: In vitro antibacterial activity against klebsiella pneumoniae B54,Kp,(gram-negative). It is filed as functional.
Experiment [7] relates to Escherichia coli. Put plainly: In vitro antibacterial activity against Escherichia coli KC-14, Ec(K), (gram-negative). Format: functional. The procedure, abridged:
as §1

The structures appear in SMILES notation. Values after ≈ are worked out from the molar mass of the structure shown.

For the compound `Cl.O=C(O)c1cn(C2CC2)c2cc(N3CCNCC3)c(F)cc2c1=O` [CIPROFLOXACIN HYDROCHLORIDE], the minimum inhibitory concentration (MIC) in the experiment with Enterococcus faecalis was found to be 0.78 µg/mL; in the experiment on Pseudomonas aeruginosa [1], 0.78 µg/mL; against Pseudomonas aeruginosa [2] it was 0.78 µg/mL; against Staphylococcus aureus [3], 0.78 µg/mL; in the experiment with Escherichia coli [4] it was 0.05 µg/mL; against Staphylococcus aureus [5], 0.2 µg/mL. The same compound showed an MIC in experiment [6] of 1.56 µg/mL.
In the case of `O=C1CN(c2c(F)cc3c(=O)c(C(=O)O)c4scc5n4c3c2OC5)CCN1`, the minimal inhibitory concentration (MIC) in the experiment with Enterococcus faecalis came out at 3.13 µg/mL (≈ 8.04 µM); against Pseudomonas aeruginosa [1], 6.25 µg/mL (≈ 16.1 µM); in the experiment with Pseudomonas aeruginosa [2] it was 6.25 µg/mL (≈ 16.1 µM); in the experiment with Staphylococcus aureus [3], 1.56 µg/mL (≈ 4.01 µM); in the experiment with Escherichia coli [4] it was 1.56 µg/mL (≈ 4.01 µM); against Staphylococcus aureus [5], 3.13 µg/mL (≈ 8.04 µM). Moreover, the minimum inhibitory concentration (MIC) was 1.56 µg/mL (≈ 4.01 µM) in the experiment with Klebsiella pneumoniae, 1.56 µg/mL (≈ 4.01 µM) against Escherichia coli [7] and 12.5 µg/mL (≈ 32.1 µM) in [6].
For `C[C@@H]1CN(c2c(F)cc3c(=O)c(C(=O)O)c4scc5n4c3c2OC5)C[C@H](C)N1.Cl`, the MIC in the experiment on Enterococcus faecalis was determined as 0.78 µg/mL; against Pseudomonas aeruginosa [1], 3.13 µg/mL; in the experiment with Pseudomonas aeruginosa [2] it was 3.13 µg/mL; with Staphylococcus aureus [3], 0.2 µg/mL; with Escherichia coli [4] it was 0.2 µg/mL; against Staphylococcus aureus [5], 0.2 µg/mL. Besides, the MIC against Klebsiella pneumoniae worked out at 0.39 µg/mL; in the experiment with Escherichia coli [7], 0.1 µg/mL; in experiment [6], 0.39 µg/mL.
In the case of `CSc1c(F)cc2c(=O)c(C(=O)O)c3scc4n3c2c1OC4`, the minimum inhibitory concentration (MIC) is 3.13 µg/mL (≈ 9.28 µM) in the experiment with Enterococcus faecalis; 3.13 µg/mL (≈ 9.28 µM) against Pseudomonas aeruginosa [1]; 1.56 µg/mL (≈ 4.62 µM) in the experiment on Pseudomonas aeruginosa [2]; 0.1 µg/mL (≈ 0.296 µM) against Staphylococcus aureus [3]; 0.39 µg/mL (≈ 1.16 µM) against Escherichia coli [4]; 0.2 µg/mL (≈ 0.593 µM) against Staphylococcus aureus [5]. The MIC stood at 0.39 µg/mL (≈ 1.16 µM) with Klebsiella pneumoniae, 0.2 µg/mL (≈ 0.593 µM) against Escherichia coli [7] and 0.2 µg/mL (≈ 0.593 µM) in experiment [6].
For `O=C(O)c1c(=O)c2cc(F)c(N3CCCC3)c3c2n2c(csc12)CO3`, the minimum inhibitory concentration (MIC) with Enterococcus faecalis worked out at 0.2 µg/mL (≈ 0.555 µM); against Pseudomonas aeruginosa [1], 1.56 µg/mL (≈ 4.33 µM); against Pseudomonas aeruginosa [2], 1.56 µg/mL (≈ 4.33 µM); with Staphylococcus aureus [3], 0.05 µg/mL (≈ 0.139 µM); in the experiment on Escherichia coli [4], 0.2 µg/mL (≈ 0.555 µM); with Staphylococcus aureus [5] it was 0.025 µg/mL (≈ 0.0694 µM). The results for the MIC (with Klebsiella pneumoniae; in the experiment with Escherichia coli [7]; in experiment [6]) were 0.2 µg/mL (≈ 0.555 µM), 0.2 µg/mL (≈ 0.555 µM) and 0.05 µg/mL (≈ 0.139 µM), respectively.
As for `CCn1cc(C(=O)O)c(=O)c2cc(F)c(N3CCNCC3)nc21` [ENOXACIN], the MIC in the experiment on Enterococcus faecalis was 3.13 µg/mL (≈ 9.77 µM); in the experiment with Pseudomonas aeruginosa [1], 1.56 µg/mL (≈ 4.87 µM); in the experiment on Pseudomonas aeruginosa [2], 1.56 µg/mL (≈ 4.87 µM); against Staphylococcus aureus [3], 0.78 µg/mL (≈ 2.44 µM); in the experiment on Escherichia coli [4], 0.2 µg/mL (≈ 0.624 µM); against Staphylococcus aureus [5] it was 0.78 µg/mL (≈ 2.44 µM). Further, the minimal inhibitory concentration (MIC) against Klebsiella pneumoniae was determined as 0.1 µg/mL (≈ 0.312 µM); against Escherichia coli [7], 0.2 µg/mL (≈ 0.624 µM); in [6] it was 3.13 µg/mL (≈ 9.77 µM).
Consider `O=C(O)c1c(=O)c2cc(F)c(N3CCCCC3)c3c2n2c(csc12)CO3`, for which the MIC against Enterococcus faecalis stood at 1.56 µg/mL (≈ 4.17 µM); in the experiment with Pseudomonas aeruginosa [1] it was 6.25 µg/mL (≈ 16.7 µM); in the experiment with Pseudomonas aeruginosa [2], 12.5 µg/mL (≈ 33.4 µM); in the experiment with Staphylococcus aureus [3] it was 0.1 µg/mL (≈ 0.267 µM); against Escherichia coli [4], 0.78 µg/mL (≈ 2.08 µM); against Staphylococcus aureus [5], 0.1 µg/mL (≈ 0.267 µM). Also, the MIC was determined as 1.56 µg/mL (≈ 4.17 µM) against Klebsiella pneumoniae, 3.13 µg/mL (≈ 8.36 µM) in the experiment on Escherichia coli [7] and 0.2 µg/mL (≈ 0.534 µM) in experiment [6].
Consider `O=C(O)c1c(=O)c2cc(F)c(N3CCSCC3)c3c2n2c(csc12)CO3`, for which the MIC was found to be 3.13 µg/mL (≈ 7.98 µM) in the experiment on Enterococcus faecalis; 3.13 µg/mL (≈ 7.98 µM) with Pseudomonas aeruginosa [1]; 6.25 µg/mL (≈ 15.9 µM) against Pseudomonas aeruginosa [2]; 0.05 µg/mL (≈ 0.127 µM) against Staphylococcus aureus [3]; 0.39 µg/mL (≈ 0.994 µM) in the experiment with Escherichia coli [4]; 0.05 µg/mL (≈ 0.127 µM) against Staphylococcus aureus [5]. Moreover, the MIC against Klebsiella pneumoniae came out at 0.39 µg/mL (≈ 0.994 µM); with Escherichia coli [7], 0.39 µg/mL (≈ 0.994 µM); in experiment [6], 0.1 µg/mL (≈ 0.255 µM).
Consider `O=C(O)c1c(=O)c2cc(F)c(N3CCOCC3)c3c2n2c(csc12)CO3`, for which the MIC was found to be 0.39 µg/mL (≈ 1.04 µM) with Enterococcus faecalis; 0.39 µg/mL (≈ 1.04 µM) in the experiment with Pseudomonas aeruginosa [1]; 1.56 µg/mL (≈ 4.14 µM) in the experiment with Pseudomonas aeruginosa [2]; 0.05 µg/mL (≈ 0.133 µM) with Staphylococcus aureus [3]; 0.39 µg/mL (≈ 1.04 µM) in the experiment on Escherichia coli [4]; 0.05 µg/mL (≈ 0.133 µM) in the experiment on Staphylococcus aureus [5]. The minimal inhibitory concentration (MIC) with Klebsiella pneumoniae worked out at 0.2 µg/mL (≈ 0.531 µM); against Escherichia coli [7], 0.39 µg/mL (≈ 1.04 µM); in [6], 0.1 µg/mL (≈ 0.266 µM).

Values taken from ChEMBL document CHEMBL1126175, “Synthesis and antibacterial activity of new tetracyclic quinolone antibacterials” (J Med Chem, 1992).
